Assay outcomes as filed in PubChem.
Shown are actives, neighbours in structure and some others; about 2.2% of the full set was active somewhere.
core dimer inh = HCV core protein dimerization inhibition. TR-FRET GST/Flag-core106 dimerization, 1536-well. inhibition, % at 5 µM. 300,000 compounds, 0.33% hits;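 active = inhibition above the mean of all tested compounds plus 3 SD, set per screening campaign, cut at about 45% in these data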
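Test system: GST/Flag-tagged HCV core106 proteins; Medium: KF-containing HEPES buffer, pH 7.45, DTT, CHAPS, BSA; Times: compound-protein-antibody incubation 4 h at 22.5 °C; Detection: TR-FRET 671 and 617 nm emission; Benchmarks: wells lacking GST-core106 and wells with excess unlabelled core106.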
DAGLB inhibitor = diacylglycerol lipase beta (human) inhibition | Q8NCG7 | HEK293T DAGLB membrane lysate, EnzChek fluorogenic substrate | inhibition, % at 5.17 µM | 340,000 compounds, 0.059% hits | AID 504411; in the data active = inhibition above about 34%;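 also: 0% = enzyme with vehicle and 100% = wells lacking enzyme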
GRK2 inh = human GRK2 inhibition via aptamer displacement; AID 488847; bead flow cytometry, FAM-aptamer displacement from GRK2; 330,000 compounds, 0.59% hits; P25098; inhibition of aptamer binding, % at 10 µM;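 active = inhibition of aptamer binding above 40%, roughly 3 SD of noise, on plates passing a quality check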;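 also: median bead fluorescence of bound FAM aptamer so fluorescent compounds give negative values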
Target sequence (P25098 whole entry, looked up): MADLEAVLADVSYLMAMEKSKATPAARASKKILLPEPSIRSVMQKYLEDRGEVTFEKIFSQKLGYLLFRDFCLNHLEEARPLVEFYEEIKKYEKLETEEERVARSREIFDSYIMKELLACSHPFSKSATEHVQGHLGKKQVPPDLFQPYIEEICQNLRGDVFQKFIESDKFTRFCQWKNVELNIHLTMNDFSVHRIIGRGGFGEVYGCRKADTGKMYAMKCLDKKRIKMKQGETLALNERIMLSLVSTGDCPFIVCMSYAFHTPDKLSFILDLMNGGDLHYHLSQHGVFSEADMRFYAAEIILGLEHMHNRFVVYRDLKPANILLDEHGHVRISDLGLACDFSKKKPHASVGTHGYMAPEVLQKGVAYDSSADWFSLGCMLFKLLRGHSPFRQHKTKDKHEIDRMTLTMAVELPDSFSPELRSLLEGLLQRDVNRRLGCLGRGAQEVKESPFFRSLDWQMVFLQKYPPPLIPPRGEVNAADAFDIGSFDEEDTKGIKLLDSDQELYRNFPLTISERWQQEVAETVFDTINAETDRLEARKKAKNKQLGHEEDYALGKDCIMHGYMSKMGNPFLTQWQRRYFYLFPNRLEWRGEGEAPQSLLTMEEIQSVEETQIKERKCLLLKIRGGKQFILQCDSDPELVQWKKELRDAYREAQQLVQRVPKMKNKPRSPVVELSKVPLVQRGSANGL
DNA FID counter-1 = displaces DNA intercalator in HCV helicase counter-screen; 290,000 compounds, 0.17% hits; inhibition, % at 7.9 µM; AID 1845; DNA fluorescent intercalator displacement, fluorescence;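 also: 0% = vehicle and 100% = reference compound; higher means more ethidium bromide displaced from hairpin DNA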
GPR7 antagonist = antagonists of human GPR7 (neuropeptides B/W receptor 1); GPR7-expressing cells, fluorescence antagonist assay; P48145; 290,000 compounds, 1.1% hits; inhibition, % at 4.4 µM; in the data active = inhibition above about 16%, passing the limit was not always enough;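 also: cells stimulated with the agonist NPW; 0% = agonist with vehicle and 100% = vehicle without agonist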
HCV NS3 hel inh = blocks Hepatitis C virus NS3 helicase unwinding | NS3 helicase DNA unwinding, Cy5 molecular beacon fluorescence | inhibition, % at 10.9 µM | 290,000 compounds, 0.56% hits;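 active = inhibition above the mean of all tested compounds plus 3 SD, set per campaign, cut at about 35% in these data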;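 also: 0% = DMSO wells and 100% = thioflavine S control wells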
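System: NS3 helicase fragment of HCV / Schedule: 1 h at 25 °C / Control set: DMSO alone as 0% and 110 µM thioflavine S as 100% / Reagent: Cy5/quencher beacon DNA duplex and ATP to start / Technique: Cy5 fluorescence / Replication: singlicate / Evaluation: % inhibition of end-to-start signal ratio versus controls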
NS3 hel confirm = confirmation of Hepatitis C virus NS3 helicase inhibitors; shares compounds with HCV NS3 hel inh; NS3 helicase DNA unwinding, Cy5 molecular beacon fluorescence; inhibition, % at 10.9 µM; 1,600 compounds, 31% hits; AID 1943;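 active = inhibition above the mean of all tested compounds plus 3 SD, cutoff set per campaign, cut at about 36% in these data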
DNA FID counter-2 = displaces DNA intercalator in HCV helicase counter-screen; AID 1945; inhibition, % at 7.9 µM; shares compounds with HCV NS3 hel inh; DNA fluorescent intercalator displacement, fluorescence; 1,600 compounds, 4% hits;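 also: 0% = vehicle and 100% = reference compound; higher means more displacement of ethidium bromide from the DNA hairpin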
DNA FID DR = counter-screen for HCV NS3 helicase inhibitors: DNA intercalator displacement dose response | shares compounds with HCV NS3 hel inh | fluorescent intercalator displacement from DNA, fluorescence | IC50, µM | 120 tested, under 10 active | AID 2172; call rule not given here
* marks the source's active call; other numbers are inactive results; i = inactive; / = no result given. Rule as the data show it, unless noted: active = inhibition above about 37%; inactive = the rest.

SMILES | core dimer inh | DAGLB inhibitor | GRK2 inh | DNA FID counter-1 | GPR7 antagonist | HCV NS3 hel inh | NS3 hel confirm | DNA FID counter-2 | others
CCc1nnc(NS(=O)(=O)c2ccc(N/C=C\C(=O)c3cccc4ccccc34)cc2)s1 | 14 | 7 | 2 | -23 | 7 | 55* | 33 | 14
Cc1cc(NC(=O)CSCC(=O)Nc2cccc(S(=O)(=O)N3CCCCCC3)c2)no1 | 7 | 1 | 0 | / | / | / | / | /
CCOc1ccc(S(=O)(=O)NC2CCCCCC2)cc1 | 3 | -3 | 0 | -19 | 0 | 3 | / | /
COc1ccc(CN(C)Cc2c(O)ccc3ccccc23)cc1 | -24 | -3 | 2 | -8 | -7 | -3 | / | /
CC(C)(C)c1ccc(CNC(=O)C2CCCN2C(=O)Nc2ccccc2)cc1 (stereo unspecified) | -1 | 1 | 0 | -23 | -6 | 8 | / | /
Cc1ccc(N2CC(C(=O)Nc3ccc(N4CCOCC4)cc3)CC2=O)cc1C (stereo unspecified) | -4 | -1 | 0 | -38 | 21 | 39* | -6 | -30
O=C1C(CO)C(CO)C(CO)C1CO (stereo unspecified) | / | 0 | / | / | / | / | / | /
CCOC(=O)C1CCN(C(=O)CCCn2nc(C)c3c(C)n(-c4ccc(C)cc4)nc3c2=O)CC1 | 10 | -2 | 0 | -64 | -20 | 3 | / | /
N#Cc1c(-c2ccccc2)cc(-c2cccs2)nc1SCC(=O)O | -12 | 8 | 0 | -14 | 11 | 39* | 68* | -12
O=C(COc1ccc2ccccc2c1)N[C@@H](C(=O)O)c1ccc(O)cc1 | -7 | 1 | 10 | -21 | 22 | 43* | -29 | -4
CCc1cc(=O)oc2cc(C)c(CN3CCCC3)c(O)c12 | 86* | 5 | 0 | -18 | 3 | 39* | 30 | 8
COc1ccccc1N1CN(Cc2ccccc2)CNC1=S | 5 | 1 | 0 | -10 | 0 | -6 | / | /
NC(=O)c1sc2nc(-c3ccco3)ccc2c1N | -17 | 6 | 7 | -10 | -4 | 74* | -6 | 0
Cc1cc(N2C(=O)C(=O)/C(=C(/O)c3ccc(F)cc3)C2c2cccc(Br)c2)no1 (stereo unspecified) | 0 | 8 | 1 | -37 | -11 | 38* | 64* | -20
c1ccc(CCn2c(SCc3ccccc3)nnc2-c2ccncc2)cc1 | 0 | 2 | 3 | -32 | -7 | -3 | / | /
CC(C)C(NC(=O)c1ccc(F)cc1)C(=O)Nc1cccnc1 (stereo unspecified) | -1 | 0 | 0 | 7 | -12 | 6 | / | /
O=C(O)C(c1ccccc1)N1C(=O)/C(=C\c2ccc(-c3ccccc3Cl)o2)SC1=S (stereo unspecified) | 16 | 10 | 0 | 23 | 17 | 59* | 83* | 57*
Cc1ccc(S(=O)(=O)N2CCOCC2)cc1NC(=O)c1ccc(F)cc1F | / | -4 | 1 | / | / | / | / | /
O=C(O)Cn1c2ccccc2c2ccccc21 | -2 | -1 | 0 | 0 | -8 | 0 | / | /
COCCCNC(=O)CCC(=O)Nc1ccc2nc(N3CCOCC3)cc(C)c2c1 | -2 | -1 | 0 | -9 | -10 | -3 | / | /
COc1ccc(NC(=O)/C(C#N)=C\C=C\c2ccco2)cc1 | 0 | 5 | 1 | -17 | 7 | 85* | -4 | 0
Cc1cc(C(=O)O)ccc1-n1c(C)ccc1C | -9 | / | 7 | -24 | -7 | 78* | 90* | -26
Nc1nonc1-n1nnc(C(=O)N/N=C/c2ccc(O)cc2)c1CN1CCCCCC1 | 0 | 0 | 6 | / | / | / | / | /
COc1cc(/C=C2/C(=O)NN(c3ccc(F)cc3)C2=O)cc(Cl)c1O | -4 | 10 | 6 | -10 | -6 | 36* | 34 | 7
Cc1cccc(-c2oc3ccc(-c4ccc5c(c4)OCO5)cc3c2/C=C/c2ccc(N)cc2)c1 | 1 | -2 | 0 | -17 | -5 | 45* | -8 | 17
SMILES | core dimer inh | DAGLB inhibitor | GRK2 inh | DNA FID counter-1 | GPR7 antagonist | HCV NS3 hel inh | NS3 hel confirm | DNA FID counter-2 | others
CN1C(=O)[C@H]2[C@@H](/C=C/c3ccccc3)N3C(=O)CN(CCO)C(=O)[C@@]3(Cc3ccccc3)[C@H]2C1=O | -12 | -3 | 1 | -17 | -7 | 44* | -14 | -8
O=C(Cn1cc(C(F)(F)F)ccc1=O)N1CCc2ccccc21 | / | -3 | 3 | / | / | / | / | /
COc1ccc(CNC(=O)CN2CCN(c3ccc(F)cc3)CC2)cc1 | 8 | -2 | 0 | -16 | 1 | 10 | / | /
Cc1ccc(-n2c(C)cc(C(=O)NS(=O)(=O)c3ccc(C)cc3)c2C)cc1 | 20 | 8 | 7 | -41 | -12 | 39* | 43* | -31
Cc1noc(/C=C/N(C)C)c1S(=O)(=O)N1CCCC(C(=O)NCc2ccc(Cl)cc2)C1 (stereo unspecified) | 0 | 9 | 2 | -11 | -15 | 5 | / | /
Cc1ccc(C(=O)O)cc1-c1ccc(C=C2C(=O)c3ccccc3C2=O)o1 | -2 | 2 | 35 | -10 | 13 | 36 | / | /
O=C(Nc1cnn(Cc2ccc(F)cc2)c1)c1cc(-c2cccs2)on1 | 8 | -1 | 0 | -15 | -1 | 7 | / | /
Cn1c(CCN2CCN(c3ccccn3)CC2)nc2cc(NC(=O)COc3ccc([N+](=O)[O-])cc3)ccc21 | 7 | 2 | 0 | -5 | 7 | 38* | 9 | 10
CC[n+]1c(/C=C/c2ccc(N(C)C)cc2)ccc2ccccc21 | -56 | 16 | 0 | 27 | 7 | -9 | / | /
CC(=O)N(C)c1ccc(N=Cc2c(O)ccc3ccccc23)cc1 | -2 | -2 | 3 | -4 | -2 | 36* | 2 | 7
O=C(NC(=S)Nc1ccc(Cl)c(C(=O)O)c1)c1ccco1 | 10 | 1 | 6 | -1 | -22 | -2 | / | /
Cc1cn([C@H]2C[C@H](O)[C@@H](CNC(=O)[C@H](N)C3CC3)O2)c(=O)[nH]c1=O | / | 2 | / | / | / | / | / | /
Cc1ccc(S(=O)(=O)N2CCC(C(=O)OCC(=O)N(Cc3ccccc3)C(C)(C)C)CC2)cc1C | 10 | -6 | 2 | / | / | / | / | /
CC(C)n1c(CN2CCN(C(=O)c3ccco3)CC2)nc2c1c(=O)n(C)c(=O)n2C | -3 | -4 | 3 | -36 | -20 | 5 | / | /
O=C(O)c1ccc(-n2cccc2/C=C2/NC(=O)N(c3cccc(Cl)c3)C2=O)cc1 | / | 7 | / | -31 | -10 | 41* | 70* | -17 | DNA FID DR=>79
O=C(O)Cn1c2c(c3ccccc31)CSc1ccc(Cl)cc1-2 | 10 | 2 | 3 | 13 | 6 | 37* | 84* | -10
